The test system of series [1] is Gerbillinae. The series is described as follows: Inhibition of GR-73632-induced foot taping in iv dosed gerbils after 24 hrs. It is filed as functional. Particulars: read-out: ID50 (the source's name).
The nature of series [2]: Volume of distribution in rhesus monkey. The format is ADME, organism-based, Macaca mulatta. The conditions noted are these: in vivo.
For series [3], the target named is Cytochrome P450 2C9 (Homo sapiens, UniProt P11712). The series is described as follows: Inhibition of CYP2C9. It is filed as ADME.
A short description of series [4]: Potency (IC50) in iv dosed gerbil brain after 1 hr. The conditions noted are these: gerbillinae.
Series [5] can be described thus: Displacement of diltiazem […] from calcium channel. The procedure, abridged:
(§1)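 Ion-channel binding assay; IC50 values calculated for sodium channel and for calcium channel (diltiazem site).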

The nature of series [6]: Half life in rat. The format is ADME, organism-based. Particulars: in vivo.
The nature of series [7]: Oral bioavailability in dog. Particulars: in vivo. The format is ADME, organism-based, Canis lupus familiaris.
The nature of series [8]: Plasma clearance in rhesus monkey. The format is ADME, organism-based, Macaca mulatta.
Series [9] can be described thus: Volume of distribution in rat. It is filed as ADME, organism-based. The conditions noted are these: in vivo.
Series [10] is described as follows: Stability in human microsomes assessed as compound remaining after 60 mins. Particulars: read-out: Stability. It is filed as ADME, Microsome.
Series [11] deals with Cytochrome P450 3A4 (Homo sapiens, UniProt P08684). The series can be described thus: Inhibition of CYP3A4. It is filed as ADME.
Series [12] relates to Gerbillinae. The series is described as follows: Inhibition of GR-73632-induced foot taping in iv dosed gerbils after 1 hr. The format is functional. Particulars: read-out: ID50 (the source's name).
Series [13] can be described thus: Inhibition of sodium channel. The method, boiled down: as §1
Series [14] in a line: Oral bioavailability in rat. The format is ADME, organism-based. Particulars: in vivo.
A short description of series [15]: Half life in dog. The format is ADME, organism-based, Canis lupus familiaris. Particulars: in vivo.
A short description of series [16]: Ratio of drug level in brain to plasma in rat at 1 mg/kg, iv after 4 hrs. The conditions noted are these: brain and plasma. Also on record: dose 1 mg/kg, route intravenous. It is filed as ADME, organism-based.
The target of series [17] is T1, Substance-P receptor (Homo sapiens, UniProt P25103). The series is described as follows: Displacement of [125I]substance P from human NK1 receptor expressed in CHO cells. The format is cell-based. The method, boiled down: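 Competition binding: [125I]-labelled substance P displaced from cloned human NK1 receptor expressed in CHO cells; IC50 reported as mean of n = 3.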

For series [18], the target named is Cytochrome P450 2D6 (Homo sapiens, UniProt P10635). The series is described as follows: Inhibition of CYP2D6. The format is ADME.
Series [19] has as its system Gerbillinae. The series can be described thus: Inhibition of GR-73632-induced foot tapping in gerbils at 3 mg/kg, iv after 24 hrs. It is filed as functional. The conditions noted are these: for inhibition in vivo at 3 mg/kg: Gerbillinae, iv, 24 h. The method, boiled down: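 Gerbils dosed iv at 3 mg/kg; foot tapping induced by NK1 agonist GR73632 evaluated 24 h post-dose; percent inhibition of the tapping response.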

A short description of series [20]: Plasma clearance in rat. It is filed as ADME, organism-based.
Series [21] in a line: Potency (IC50) in iv dosed gerbil after 1 hr. The conditions noted are these: gerbillinae, plasma.
Series [22] is described as follows: Stability in rat microsomes assessed as compound remaining after 60 mins. It is filed as ADME, Microsome. Particulars: read-out: Stability.
Series [23] is described as follows: Stability in rhesus monkey microsomes assessed as compound remaining after 60 mins. The format is ADME, Macaca mulatta, Microsome. Particulars: read-out: Stability.
The target of series [24] is T2, PXR (nuclear receptor subfamily 1 group I member 2) (Homo sapiens, UniProt O75469).
T2 sequence (O75469 whole entry): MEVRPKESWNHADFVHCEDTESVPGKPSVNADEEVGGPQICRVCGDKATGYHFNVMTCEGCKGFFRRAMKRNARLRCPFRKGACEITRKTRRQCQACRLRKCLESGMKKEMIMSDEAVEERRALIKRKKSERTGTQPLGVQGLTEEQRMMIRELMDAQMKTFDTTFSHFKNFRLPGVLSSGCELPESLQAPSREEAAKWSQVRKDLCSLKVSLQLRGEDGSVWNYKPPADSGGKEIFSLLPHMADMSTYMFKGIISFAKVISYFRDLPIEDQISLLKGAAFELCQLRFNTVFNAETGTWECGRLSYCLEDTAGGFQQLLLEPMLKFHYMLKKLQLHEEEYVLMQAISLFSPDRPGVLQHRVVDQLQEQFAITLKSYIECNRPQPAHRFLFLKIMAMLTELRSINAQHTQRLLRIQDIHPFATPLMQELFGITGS
The series can be described thus: inhibition of human PXR at 10 uM.

Series [25] can be described thus: Plasma clearance in dog. It is filed as ADME, organism-based, Canis lupus familiaris.
The nature of series [26]: Volume of distribution in dog. Particulars: in vivo. The format is ADME, organism-based, Canis lupus familiaris.
Series [27] can be described thus: Oral bioavailability in rhesus monkey. It is filed as ADME, organism-based, Macaca mulatta. The conditions noted are these: in vivo.
Series [28] can be described thus: Stability in dog microsomes assessed as compound remaining after 60 mins. It is filed as ADME, Canis lupus familiaris, Microsome. The conditions noted are these: read-out: Stability.
Series [29] is described as follows: Half life in rhesus monkey. It is filed as ADME, organism-based, Macaca mulatta. The conditions noted are these: in vivo.
In series [30] the target is T1, Substance-P receptor. The series is described as follows: Displacement of [125I]substance P from human NK1 receptor expressed in CHO cells in the presence of 50 percent human serum. It is filed as cell-based.
Series [31] can be described thus: Induction of CYP3A4 expression in human LS180 cells relative to rifampin. It is filed as ADME, cell-based. The procedure, abridged:
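Human LS180 cells treated with test compound at 10 µM. CYP3A4 induction is expressed as fold induction.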

Series [32] concerns the target T1, Substance-P receptor. The series is described as follows: Antagonist activity at human NK1 receptor expressed in CHO cells assessed as inhibition of substance P-induced inositol phosphate generation at 100 nM. It is filed as functional, cell-based.
Series [33] relates to Gerbillinae. The series can be described thus: Inhibition of GR-73632-induced foot tapping in gerbils at 1 mg/kg, iv after 0.1 hrs. The format is functional.
Series [34] has as its system Gerbillinae. The series is described as follows: Inhibition of GR-73632-induced foot tapping in gerbils at 1 mg/kg, iv after 1 hr. The format is functional. The method, boiled down: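 Gerbils given 1 mg/kg iv; GR73632-induced foot tapping challenged 1 h after dosing; inhibition of tapping scored.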

Data on four molecules can be found in ChEMBL document CHEMBL1155387, “Substituted fused bicyclic pyrrolizinones as potent, orally bioavailable hNK1 antagonists” (Bioorg Med Chem Lett, 2010).

Values joined by “and” are separate entries in the source; they are usually repeats but may differ in a detail not shown here. Identical values can stand only once.

T1 sequence (P25103 whole entry): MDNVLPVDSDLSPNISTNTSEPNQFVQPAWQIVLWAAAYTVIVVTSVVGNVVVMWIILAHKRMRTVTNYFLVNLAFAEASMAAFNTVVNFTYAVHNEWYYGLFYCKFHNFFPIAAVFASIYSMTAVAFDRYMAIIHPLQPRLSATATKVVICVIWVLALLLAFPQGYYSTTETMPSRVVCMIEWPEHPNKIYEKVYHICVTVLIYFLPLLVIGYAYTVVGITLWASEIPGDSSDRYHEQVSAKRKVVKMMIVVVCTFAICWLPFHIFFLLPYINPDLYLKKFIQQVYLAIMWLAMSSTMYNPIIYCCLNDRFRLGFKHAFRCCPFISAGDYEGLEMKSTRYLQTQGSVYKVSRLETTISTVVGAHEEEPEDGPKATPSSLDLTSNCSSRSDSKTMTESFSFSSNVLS
Cytochrome P450 2D6, sequence (P10635 whole entry): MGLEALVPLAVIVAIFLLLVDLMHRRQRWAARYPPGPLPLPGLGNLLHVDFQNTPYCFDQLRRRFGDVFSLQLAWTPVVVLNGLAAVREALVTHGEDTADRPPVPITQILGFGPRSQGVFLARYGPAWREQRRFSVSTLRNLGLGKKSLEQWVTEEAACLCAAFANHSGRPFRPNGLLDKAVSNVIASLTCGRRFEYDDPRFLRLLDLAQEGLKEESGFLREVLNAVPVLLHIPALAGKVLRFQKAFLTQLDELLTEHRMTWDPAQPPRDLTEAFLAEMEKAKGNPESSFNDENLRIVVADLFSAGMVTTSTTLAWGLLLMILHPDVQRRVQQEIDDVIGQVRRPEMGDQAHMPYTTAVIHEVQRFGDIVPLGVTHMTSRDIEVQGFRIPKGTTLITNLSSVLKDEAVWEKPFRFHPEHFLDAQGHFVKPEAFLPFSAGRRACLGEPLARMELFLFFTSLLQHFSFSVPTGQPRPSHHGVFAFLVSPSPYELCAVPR
Cytochrome P450 3A4, sequence (P08684 whole entry): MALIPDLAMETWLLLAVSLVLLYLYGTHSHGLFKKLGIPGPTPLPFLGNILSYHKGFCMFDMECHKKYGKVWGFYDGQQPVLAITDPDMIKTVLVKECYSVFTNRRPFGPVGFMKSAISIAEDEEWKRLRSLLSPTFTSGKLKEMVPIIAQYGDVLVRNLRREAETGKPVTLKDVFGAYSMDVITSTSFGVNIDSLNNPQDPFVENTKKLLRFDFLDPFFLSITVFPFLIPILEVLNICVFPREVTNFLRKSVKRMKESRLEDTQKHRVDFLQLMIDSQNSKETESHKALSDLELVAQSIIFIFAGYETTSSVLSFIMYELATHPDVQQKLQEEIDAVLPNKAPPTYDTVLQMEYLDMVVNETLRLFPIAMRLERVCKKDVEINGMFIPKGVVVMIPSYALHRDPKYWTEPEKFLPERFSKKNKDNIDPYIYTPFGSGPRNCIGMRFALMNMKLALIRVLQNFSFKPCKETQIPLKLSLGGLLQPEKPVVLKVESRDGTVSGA
Cytochrome P450 2C9, sequence (P11712 whole entry): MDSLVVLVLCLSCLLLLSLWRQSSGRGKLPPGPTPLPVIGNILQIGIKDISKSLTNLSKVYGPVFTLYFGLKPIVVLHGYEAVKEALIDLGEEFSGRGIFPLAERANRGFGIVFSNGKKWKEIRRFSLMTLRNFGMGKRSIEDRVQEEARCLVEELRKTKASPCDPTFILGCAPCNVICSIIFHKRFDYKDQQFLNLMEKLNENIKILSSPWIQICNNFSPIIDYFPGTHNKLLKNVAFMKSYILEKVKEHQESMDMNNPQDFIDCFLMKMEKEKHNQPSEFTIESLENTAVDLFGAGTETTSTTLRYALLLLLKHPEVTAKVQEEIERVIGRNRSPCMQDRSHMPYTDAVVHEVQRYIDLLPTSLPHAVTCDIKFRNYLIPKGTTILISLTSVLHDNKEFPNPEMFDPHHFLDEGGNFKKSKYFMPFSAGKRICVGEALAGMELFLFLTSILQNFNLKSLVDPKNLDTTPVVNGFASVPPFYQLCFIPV

As to `C[C@@H](O[C@H]1CN2C(=O)C(O)C[C@H]2[C@@H]1c1ccc(F)cc1)c1cc(C(F)(F)F)cc(C(F)(F)F)c1` (stereo in doubt; 2b), the ED50 is 0.016 mg/kg in [1] and 0.02 mg/kg in series [12]. The Vd amounted to 2.6 L/kg in series [2], 4.2 L/kg in [9] and 2.8 L/kg in series [26]. The INH in series [3] is over 100 µM; in [11] it was over 100 µM; in [18], 62.2 µM. In addition, the IC50 at 1 h in [4] is 3.8 nM; in series [21], 8.4 nM. Besides, the IC50 in series [5] is 9400 nM and 2600 nM; in series [13] it was 4360 nM and 2600 nM; in series [17] it was 0.08 nM; in series [30], 0.91 nM. In addition, the half-life in series [6] was 13 h; in series [15], 128 h; in series [29], 80.4 h. Besides, the bioavailability was 98% in [7], 93% in series [14] and 68% in [27]. Further, the clearance in series [8] was found to be 1 mL/min/kg; in [20], 5.1 mL/min/kg; in series [25], 0.8 mL/min/kg. The remaining at 1 h in series [10] was determined as 54%; in series [22] it was 60%; in series [23], 23%; in series [28], 73%. In series [16], the Kp at 4 h turned out to be 1. The “inhibition (INH)” value in series [19] (3 mg/kg) was 100%. Besides, testing at 10 µM in series [24] gave an inhibition of 31%. Besides, the Ratio in [31] worked out at 13.
Turning to `C[C@@H](O[C@H]1CN2C(=O)CC(N)[C@H]2[C@@H]1c1ccc(F)cc1)c1cc(C(F)(F)F)cc(C(F)(F)F)c1` (stereo in doubt; 15a), the figures for the ED50 in [1] and in series [12] were 0.92 mg/kg and 0.88 mg/kg, respectively. Besides, the values for the Activity in [3], in series [11] and in series [18] were 45 µM, over 100 µM and 66 µM, respectively. Moreover, the IC50 in [5] was 1880 nM; in series [13] it was 7720 nM; in series [17] it was 0.09 nM; in [30], 0.6 nM. Further, in series [6], the half-life is 7.7 h. For the same molecule, the Vd in series [9] is 5.9 L/kg. Further, the remaining at 1 h in series [10] turned out to be 66%; in series [22] it was 85%; in series [23] it was 91%; in series [28] it was 89%. The bioavailability in [14] was 78%. The Kp at 4 h in [16] is 1.4. Moreover, testing at 3 mg/kg in [19] gave an inhibition in vivo of 100%. The molecule further had a clearance in series [20] of 8.9 mL/min/kg.
`CC(=O)N1C[C@H](O[C@H](C)c2cc(C(F)(F)F)cc(C(F)(F)F)c2)[C@@H](c2ccc(F)cc2)[C@@H]1CO`: the inhibition of substance P-induced inositol phosphate generation in [32] was 91%. In addition, the IC50 in [17] stood at 0.3 nM; in [30] it was 43.1 nM. The molecule also returned an inhibition in vivo at 3 mg/kg in series [19] of 0%. In addition, at 1 mg/kg the inhibition in vivo in series [33] was 49%.
On to `C[C@@H](O[C@H]1CN2C(=O)CC[C@H]2[C@@H]1c1ccc(F)cc1)c1cc(C(F)(F)F)cc(C(F)(F)F)c1`, for which the inhibition of substance P-induced inositol phosphate generation in series [32] stood at 67%. Also, at 3 mg/kg the inhibition in vivo in series [19] was 100%. Moreover, the inhibition in vivo at 1 mg/kg in series [33] and in series [34] was 100% throughout. Moreover, the IC50 in [30] was 2.2 nM.
